In one series the test system is P. falciparum 3D7. The experiment in a line: microbe, parasite or virus in culture. The format is cell-based. To be noted: Plasmodium falciparum, 3D7, read-out: P. falciparum IC50 3D7.
A further series concerns P. falciparum Dd2. As to the kind of experiment: P. falciparum growth inhibition assay, [3H] hypoxanthine incorporation, Dd2 line. The format is cell-based. To be noted: Plasmodium falciparum, DD2, read-out: P. falciparum IC50 Dd2.
Series [1] relates to asexual-stage P. falciparum. As to the kind of experiment: P. falciparum asexual-stage growth inhibition, line not specified or both lines. Type of series: cell-based, Plasmodium falciparum. Conditions: for IC50 / IC90: Plasmodium falciparum; for IC50: 3D7|DD2, read-out: IC50 against 3D7 and Dd2 P. falciparum lines; for IC90: in Homo sapiens, read-out: P. falciparum IC90; for P. falciparum SI (Selectivity Index): mammalian cell IC50/P. falciparum IC50, larger values indicate greater parasite selectivity.

Series [2] has as its system T. b. brucei 427 bloodstream trypanosomes. As to the kind of experiment: T. b. brucei growth inhibition assay. The format is cell-based, Trypanosoma brucei brucei. To be noted: for IC50: read-out: T. b. brucei IC50; for IC90: in Homo sapiens, read-out: T. b. brucei IC90; for T. b. brucei SI (Selectivity Index): mammalian cell IC50/T. brucei IC50.
The test system of series [3] is Neonatal foreskin fibroblast (NFF) cells. As to the kind of experiment: NFF cytotoxicity assay. The format is cell-based. Conditions: Homo sapiens, 72 h, read-out: Mammalian cell IC50 NFF.
The next series has as its system HEK293 cells. The experiment in a line: HEK293 cytotoxicity assay. Type of series: cell-based. To be noted: read-out: Mammalian cell IC50 HEK 293.
Series [4] has as its system tetra-acetylated histone H4 in P. falciparum 3D7 trophozoites. As to the kind of experiment: Protein hyperacetylation assay, Western blot, anti-tetra-acetyl histone H4. Type of series: cell-based, Plasmodium falciparum. Conditions: 3× IC50, 3 h; for Hyperacetylation, anti-(tetra) acetyl H4 antibody (words): vs vehicle control. In outline:
(§1)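 Synchronous trophozoite-stage 3D7-infected erythrocytes (3–5% parasitemia, 5% haematocrit) were exposed for 3 h, with controls of 0.05% DMSO vehicle, chloroquine and a reference HDAC inhibitor. Lysis used 0.15% saponin, then PBS washes, SDS-PAGE and PVDF blotting. Rabbit primaries ran overnight at 4 °C: tetra-acetyl H4 1:2000, H3K9 1:1000, H3 N-terminus 1:500. Membranes were stripped at pH 2 and reprobed with anti-RAP2. Densitometry was RAP2-normalised and expressed as fold change vs vehicle (=1).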
(In western blotting, separated proteins are transferred to a membrane and probed.)

The next series has as its target T1, recombinant PfHDAC1 (Plasmodium falciparum, UniProt Q7K6A1).
T1 sequence (Q7K6A1 1-449): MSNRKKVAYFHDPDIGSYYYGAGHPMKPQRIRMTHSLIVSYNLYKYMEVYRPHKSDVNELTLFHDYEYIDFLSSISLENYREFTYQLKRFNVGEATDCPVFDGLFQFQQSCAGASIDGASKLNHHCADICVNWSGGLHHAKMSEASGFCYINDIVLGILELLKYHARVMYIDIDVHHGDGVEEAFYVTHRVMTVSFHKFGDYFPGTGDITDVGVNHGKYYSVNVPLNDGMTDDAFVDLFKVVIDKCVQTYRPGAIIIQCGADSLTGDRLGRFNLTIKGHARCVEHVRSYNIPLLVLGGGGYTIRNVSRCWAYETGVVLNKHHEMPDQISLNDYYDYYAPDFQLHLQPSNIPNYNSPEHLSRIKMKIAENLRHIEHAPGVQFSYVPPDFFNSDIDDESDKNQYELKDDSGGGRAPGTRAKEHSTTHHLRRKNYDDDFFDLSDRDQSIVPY
The experiment in a line: Deacetylase activity assay, recombinant PfHDAC1. Type of series: biochemical. To be noted: mean (±SD) of two independent assays; for inhibition at 1 µM: read-out: PfHDAC1 % inhibition at 1 μM, 1 μM. The gist of the method: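 Recombinant PfHDAC1 (32 ng/ml) was incubated with test compound or control at 1 μM, or with vehicle (0.5% DMSO). Ac-RGK(Ac)-AMC fluorogenic substrate was added for 1 h at 37 °C, then activator solution for 10 min at room temperature. Fluorescence (ex 350–380/em 440–460 nm) was read within 60 min. Percent inhibition was calculated versus DMSO controls from two independent assays, each in duplicate.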

A further series relates to T. b. brucei. To be noted: read-out: T. b. brucei growth IC50; ref Carrillo et al., 2015; cited from earlier work.
For series [5], the system named is acetyl histone H3 lysine 9 in P. falciparum 3D7 trophozoites. The experiment in a line: Protein hyperacetylation assay, Western blot, anti-acetyl histone H3 lysine 9. The format is cell-based, Plasmodium falciparum. Conditions: 3× IC50, 3 h. The gist of the method:
as §1

Series [6] has as its system acetyl histone H3 N-terminus in P. falciparum 3D7 trophozoites. As to the kind of experiment: Protein hyperacetylation assay, Western blot, anti-acetyl histone H3 N-terminus. Type of series: cell-based, Plasmodium falciparum. Conditions: 3× IC50, 3 h. The gist of the method:
as §1

For the next series, the system named is P. falciparum. To be noted: read-out: P. falciparum in vitro growth IC50; ref Patel et al., 2009; cited from earlier work.
The test system of series [7] is sexual stage P. falciparum gametocytes. To be noted: ref Sun et al., 2014, cited from earlier work; for IC50: read-out: Sexual stage P. falciparum gametocytes IC50.
Series [8] can be described thus: HEK293 cytotoxicity assay. The format is cell-based. To be noted: human, HEK293 cells.
In a further series the test system is early stage gametocytes. Conditions: read-out: Early stage gametocytes IC50; ref Trenholme et al., 2014; cited from earlier work.
In another series the test system is late stage gametocytes. To be noted: read-out: Late stage gametocytes IC50; ref Trenholme et al., 2014; cited from earlier work.

“And” between values parts separate entries of the source, which are not always exact repeats. Equal values may be shown once. Read-outs that look alike come from different tables or passages of the source.

Here are results for nine compounds from paper PMC4506969 (International Journal for Parasitology: Drugs and Drug …, 2015).

The IC50 is the concentration at which inhibition is half-maximal. As a reminder, the IC90 is the concentration at which the effect reaches the 90% level. For orientation: inhibition means the change of the read-out against control, counted positive when it falls. For the compound `O=C(/C=C/c1cccc(S(=O)(=O)Nc2ccccc2)c1)NO` [Belinostat, belinostat], the IC50 in the series with P. falciparum 3D7 is 0.06 µM; in the series with P. falciparum Dd2, 0.13 µM; in series [1], below 0.2 µM; in series [2] (Trypanosoma brucei, 48 h) it was 2.61 µM; in series [3] it was 2.37 µM; in the series with HEK293 cells (Homo sapiens, HEK293, 48 h) it was 1.42 µM. The IC50 with T. b. brucei is 2.2 µM. For the same compound, the concentration for an effect of 90% (IC90) in series [1] turned out to be 0.12 µM; in [2] (Trypanosoma brucei), 3.64 µM. For the same compound, the “P. falciparum SI (Selectivity Index)” value in series [1] is 11–40. In addition, in [2], the “Times less active against T.b. brucei than P. falciparum” value was around 100 times. In [2], the “T. b. brucei SI (Selectivity Index)” value is below 1. Further, the “Fold increase in acetylation signal, anti-(tetra) acetyl H4 antibody” value in series [4] (relative density vs DMSO control, normalised to RAP2) is above 1.3 fold. The “Hyperacetylation, anti-(tetra) acetyl H4 antibody (words)” value (“Hyperacetylation … (words)” for short) in [4] is “caused hyperacetylation”. In addition, the inhibition at 1 µM at recombinant PfHDAC1 stood at 78.5 ± 4.7%.

On to `CCN(CC)CCCC(C)Nc1ccnc2cc(Cl)ccc12` (stereo not drawn) [Chloroquine, chloroquine], for which the IC50 in the series on P. falciparum 3D7 worked out at 0.01 µM; with P. falciparum Dd2, 0.08 µM; in series [2] (Trypanosoma brucei, 48 h), 9.92 µM; in series [3], 48.9 µM. Besides, the “P. falciparum SI (Selectivity Index)” value in series [1] is given as 612–4893. Further, in [2], the “T. b. brucei SI (Selectivity Index)” value is recorded as 5. In series [4], the “Hyperacetylation … (words)” value was “did not result in hyperacetylation”.

`CC(=O)NCC(=O)O.CC(=O)NCC(=O)O.N=C(N)c1ccc(N=NNc2ccc(C(=N)N)cc2)cc1` [Diminazene aceturate, diminazene aceturate]: the “T. b. brucei SI (Selectivity Index)” value in series [2] is reported as above 617. Also, the half-maximal inhibitory concentration (IC50) in series [2] (427 bloodstream form, 48 h exposure) is 0.06 µM; in the series on HEK293 cells (48 h exposure, resazurin), above 37 µM.

In the case of `Cc1[nH]c2ccccc2c1CCNCc1ccc(/C=C/C(=O)NO)cc1` [Panobinostat, panobinostat], the IC50 is 0.01 µM with P. falciparum 3D7; 0.03 µM in the series with P. falciparum Dd2; 1.69 µM in series [2] (Trypanosoma brucei, 48 h); 0.07 µM in [3]; around 0.02 µM in the series on P. falciparum; 1.6 µM in the series on T. b. brucei. The half-maximal inhibitory concentration (IC50) in series [7] was 0.94 µM. Besides, the IC90 worked out at 0.01 µM in series [1] and 3.28 µM in series [2] (Trypanosoma brucei). Further, the “Times less active against T.b. brucei than P. falciparum” value in [2] is reported as around 100 times. Moreover, the “Hyperacetylation … (words)” value in series [4] is given as “did not increase acetylation”; in [4] (listed as panobinostat), “did not result in hyperacetylation”. In series [5], the “Hyperacetylation, anti-histone H3 lysine 9 antibody” value is on record as “cause hyperacetylation”. In addition, in [6], the “Hyperacetylation, anti-histone H3 N-terminus antibody” value is given as “did not increase acetylation”. Besides, the inhibition at 1 µM at recombinant PfHDAC1 was around 100%.

For the compound `N=C(N)c1ccc(OCCCCCOc2ccc(C(=N)N)cc2)cc1` [Pentamidine], the IC50 in series [2] (Trypanosoma brucei, 48 h) was 0.004 µM; in the series on HEK293 cells (Homo sapiens, HEK293, 48 h), above 0.69 µM. Also, the “T. b. brucei SI (Selectivity Index)” value in series [2] is reported as above 173.

With `COc1ccc(C[C@H](N)C(=O)N[C@H]2[C@@H](O)[C@H](n3cnc4c(N(C)C)ncnc43)O[C@@H]2CO)cc1` [Puromycin, puromycin], half-maximal inhibition in series [8] (IC50 at 48 h) was put at 0.797 µM.

As to `C/C=C1\NC(=O)[C@H]2CSSCC/C=C/[C@H](CC(=O)N[C@H](C(C)C)C(=O)N2)OC(=O)[C@H](C(C)C)NC1=O` [Romidepsin, romidepsin], the 50% inhibitory concentration (IC50) was 0.09 µM with P. falciparum 3D7; 0.13 µM in the series on P. falciparum Dd2; below 0.2 µM in series [1]; 0.035 µM in series [2] (Trypanosoma brucei, 48 h); 0.001 µM in series [3]; below 0.005 µM with HEK293 cells (Homo sapiens, HEK293, 48 h). Moreover, in [7], the half-inhibitory concentration (IC50) is 0.64 µM. Further, the IC90 is 0.18 µM in series [1] and 0.1 µM in [2] (Trypanosoma brucei). Also, in [1], the “P. falciparum SI (Selectivity Index)” value is given as below 1. In [2], the “T. b. brucei SI (Selectivity Index)” value is listed as below 1. Besides, in [4], the “Hyperacetylation … (words)” value is “caused hyperacetylation”. For the same compound, the “Fold increase in hyperacetylation, anti-histone H3 lysine 9 antibody” value in series [5] (vs vehicle control) is recorded as 5–6 fold. Besides, the inhibition at 1 µM on recombinant PfHDAC1 worked out at 48.3 ± 39.3%. In addition, the “Selectivity for gametocytes compared to the mammalian cell line HepG2” value in [7] was above 10 fold.

Consider `CC(/C=C/C(=O)NO)=C\[C@@H](C)C(=O)c1ccc(N(C)C)cc1` [TSA, trichostatin A], for which, at recombinant PfHDAC1 (1 μM), the “PfHDAC1 % inhibition at 1 μM” value is ~100% and 98.9 ± 1.5%. The IC50 was 0.09 µM in the series with early stage gametocytes and 0.07 µM in the series with late stage gametocytes.

As to `O=C(CCCCCCC(=O)Nc1ccccc1)NO` [Vorinostat, suberoylanilide hydroxamic acid], the “Times less active against T.b. brucei than P. falciparum” value in series [2] is recorded as around 100 times. Further, the 90% effect concentration (IC90) in series [2] (Trypanosoma brucei) was 18.7 µM. Besides, the inhibition at 1 µM on recombinant PfHDAC1 stood at 59.8 ± 12.7%. In addition, the IC50 with late stage gametocytes was 0.81 µM.
